High-throughput results (PubChem)
Runt-CBFb FRET: blocks binding of human RUNX1 Runt domain to CBFb | Q01196+Q13951 | Cerulean-Runt/Venus-CBFb FRET ratio 530/480, 1 h | inhibition, % at 20 µM | 220,000 compounds, 0.46% hits | AID 1496;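 active = inhibition over about 50% at 20 µM in the single-dose screen, limit read from the data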;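 note: 0% = DMSO wells and 100% = excess unlabeled CBFb competitor control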
Target sequence (Q01196 whole entry, looked up, the tested form may be a part): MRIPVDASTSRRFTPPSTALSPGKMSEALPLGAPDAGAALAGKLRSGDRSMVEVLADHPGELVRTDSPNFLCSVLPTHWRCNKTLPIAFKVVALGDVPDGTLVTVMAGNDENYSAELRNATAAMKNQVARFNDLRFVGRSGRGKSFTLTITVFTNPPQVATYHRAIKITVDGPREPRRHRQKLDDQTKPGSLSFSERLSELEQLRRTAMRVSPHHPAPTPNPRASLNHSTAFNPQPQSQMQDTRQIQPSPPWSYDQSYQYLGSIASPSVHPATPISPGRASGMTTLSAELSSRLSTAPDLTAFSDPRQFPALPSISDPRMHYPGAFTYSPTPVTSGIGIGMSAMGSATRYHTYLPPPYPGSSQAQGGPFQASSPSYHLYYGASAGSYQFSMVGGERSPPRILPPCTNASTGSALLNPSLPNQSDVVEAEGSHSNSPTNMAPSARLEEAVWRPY
Target sequence (Q13951 whole entry, looked up, the tested form may be a part): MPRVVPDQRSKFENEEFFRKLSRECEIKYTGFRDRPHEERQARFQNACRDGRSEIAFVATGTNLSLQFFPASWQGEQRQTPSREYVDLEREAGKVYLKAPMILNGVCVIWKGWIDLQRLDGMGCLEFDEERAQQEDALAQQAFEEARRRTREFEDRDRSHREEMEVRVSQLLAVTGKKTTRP
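Measured by: fluorescence energy transfer, 422 nm excitation, 530/480 nm emission; Assay system: Cerulean-Runt domain; Medium: Tris pH 7.5 buffer with BSA; Measure: loss of energy transfer signal; Controls: 5 µM unlabeled CBFb as full-inhibition high control; Incubation: protein complex preformed 1 h, compound exposure 1 h, room temperature, dark.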
Hck Nef HTS: human Hck-Nef kinase inhibition; P08631; Recombinant Hck-YEEI plus Nef, Z-Lyte FRET kinase assay; inhibition, % at 20 µM; 220,000 compounds, 0.68% hits;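 active = Hck-Nef kinase inhibition above about 50%, limit read from the data; inactive = inhibition below that limit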;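 note: 0% = DMSO with Hck plus Nef and 100% = Hck alone without Nef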
Runt-SMMHC FRET: inhibitors of human RUNX1 Runt domain binding to CBFb-SMMHC; 220,000 compounds, 0.74% hits; Q01196+Q13951; Cerulean-Runt/Venus-CBFb-SMMHC FRET ratio 530/480, 1 h; inhibition, % at 20 µM;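 active = mean inhibition across duplicate retests at 20 µM reaching about 50%, limit read from the data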;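 note: 0% = DMSO wells and 100% = wells with excess untagged CBFb-SMMHC; inhibitors lower the FRET ratio by blocking Runt binding to CBFb-SMMHC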
Tb hexokinase: T. brucei hexokinase 1 inhibition. 220,000 compounds, 0.11% hits. inhibition, % at 10 µM. AID 1430. recombinant TbHK1, G6PDH-coupled NADH A340;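 active = inhibition of 50% or more in the single-dose primary screen; inactive = inhibition below 50%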
RanGTP-Imp inh: disruptors of Ran-importin-beta complex formation – biochemical, FRET, CFP-Ran, YFP-importin-beta, homogeneous, primary screen | cell-free CFP-Ran/YFP-importin-beta FRET ratio | inhibition, % (concentration not given with the values) | 300,000 compounds, 1.1% hits;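 active = more than half of the replicate wells show a fall in the fluorescence ratio signal beyond about 16%, limit read from the data, passing the limit was not always enough; inconclusive = exactly half of the replicate wells pass the set limit; inactive = fewer than half of replicates pass the limit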;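 note: 0% = DMSO wells and 100% = Ran loaded with GDP instead of GTP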
p97 ATPase inh: blocks human p97 ATPase activity | P55072 | recombinant p97 ATPase, Kinase-Glo ATP luminescence, 3 h | inhibition, % at 8 µM | 220,000 compounds, 0.42% hits | AID 1481; in the data active = inhibition above about 15%;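 note: 0% = DMSO vehicle and 100% = wells lacking enzyme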
YIC FRET counter: counter-screen for RanGTP-importin-beta inhibitors: YIC FRET probe; 1,000 compounds, 40% hits; shares compounds with RanGTP-Imp inh; IC50, µM; Purified YIC probe, intramolecular FRET ratio YFP/CFP; AID 435026;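 active = fitted half-maximal inhibitory concentration no more than tenfold above the top dose tested; inconclusive = flat fit with 30 to 70% activity, or poor fit; inactive = half-maximal concentration beyond tenfold above the top dose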
* hit, by the source's call; ? = inconclusive; . = no result given. An excerpt weighted towards active compounds, which were near 2.1% of everything screened.

SMILES | Runt-CBFb FRET | Hck Nef HTS | Runt-SMMHC FRET | Tb hexokinase | RanGTP-Imp inh | p97 ATPase inh | YIC FRET counter
COc1cccc(CNC(=O)c2ccc(CS(=O)c3ccccc3)o2)c1 (configuration not stated) | . | . | . | . | 2 | . | .
CN(C)/C=C/C(=O)/C=C/c1ccc(Cl)cc1 | 0 | 3 | 1 | -29 | 22* | 4 | >50
C[C@@H]1CN([C@H](C)CO)C(=O)c2cccc(NC(=O)c3ccc(-c4nccs4)cc3)c2O[C@@H]1CN(C)CC1CC1 | . | . | . | . | . | . | >50
Cc1cccc(Oc2nc3ccccn3c(=O)c2/C=C(\C#N)C(=O)NC2CCS(=O)(=O)C2)c1 (configuration not stated) | 4 | 11 | 81* | -11 | 27* | 3 | 48*
CNC(=O)CN(c1ccc(Oc2ccccc2)cc1)S(=O)(=O)c1ccc(C)cc1 | . | . | . | . | -2 | . | .
NC(=O)c1sc2nccc(Nc3ccccc3)c2c1N | 23 | 42 | 42 | -11 | 39* | 6 | >50
COc1ccc(C2c3c(ncn(Cc4ccco4)c3=N)Oc3ccc4ccccc4c32)cc1 (configuration not stated) | 1 | 4 | 0 | -5 | 71* | 3 | >50
O=c1cc(N2CCC(Cc3ccccc3)CC2)[nH]c(=O)n1C1CCCCC1 | -5 | 0 | 1 | 4 | 22* | -1 | >50
Cc1sc2ncn(CC(=O)NCCCC(=O)N3CCN(Cc4ccc5c(c4)OCO5)CC3)c(=O)c2c1C | -1 | -12 | 0 | -6 | 28* | 0 | >50
O=C(Cn1c2ccccc2c(=O)c2ccccc21)Nc1ccccc1F | 119* | 16 | 83 | 4 | 36* | 5 | 6.6*
Cc1ccc(CNC(=O)CS(=O)(=O)c2cn(CC(=O)N3CCOCC3)c3ccccc23)cc1 | . | . | . | . | 0 | . | .
O=S(=O)(Nc1nc2ccccc2nc1-[n+]1cccc(N=C([O-])c2ccccc2Cl)c1)c1ccccc1 | 48 | 11 | 75* | -14 | 24* | -1 | 6.7*
Cc1ccc(-n2c(O)c(C=Nc3ccc4c(c3)OCO4)c3ccccc3c2=O)cc1C | -2 | 2 | -314 | -7 | 19* | -1 | 28*
CCN(CC)C(=O)Oc1cc(=O)n2c3c(cccc13)CCC2 | -1 | 4 | 12 | -7 | 3 | 2 | .
Cc1cc(N2C(=O)C(O)=C(C(=O)c3cc4ccccc4o3)C2c2cccc(Cl)c2)no1 (configuration not stated) | . | . | . | . | 25* | . | 7.4*
Cc1ccc(S(=O)(=O)N2C(=O)CCC2C(=O)O/N=C(\N)c2ccc([N+](=O)[O-])cc2)cc1 (configuration not stated) | . | . | . | . | -11 | . | .
CC1CCN(c2nc3ccccc3nc2C(C#N)C(=O)OC2CCCCC2)CC1 (configuration not stated) | -1 | 1 | -17 | 16 | 20* | 5 | 15*
CC(=O)c1cccc(N(C(=O)CNC(=O)c2ccco2)C(C(=O)NCC2CCCO2)c2ccccc2)c1 (configuration not stated) | . | . | . | . | 3 | . | .
CC(=O)COc1ccc2c3c(c(=O)oc2c1C)CCCCC3 | 0 | 0 | 4 | -18 | ? | -7 | .
Cc1nc(-c2ccccc2)nc2sc(C(=O)c3ccc(F)cc3)c(N)c12 | -55 | -101 | 72 | -5 | 3 | -11 | .
CCOCCCN(C)C1CCN(C(=O)c2oc3ccccc3c2NC(=O)c2cccc([N+](=O)[O-])c2)CC1 | . | . | . | . | 2 | . | .
CC(=O)N(c1ccc(Cl)cc1)c1c[nH]c2ccccc12 | -1 | 0 | 1 | 8 | 26* | 3 | >50
COc1ccccc1CNC(=O)Cn1ccsc1=N | . | . | . | . | 20* | . | >50
Clc1ccc(/C=C/c2nc3ccccc3[nH]2)cc1 | -1 | 3 | -4 | -30 | 5 | -34 | .
CCNC(=O)/C(C#N)=C/c1c(N2CCN(c3cccc(Cl)c3)CC2)nc2c(C)cccn2c1=O | . | . | . | . | 6 | . | .
SMILES | Runt-CBFb FRET | Hck Nef HTS | Runt-SMMHC FRET | Tb hexokinase | RanGTP-Imp inh | p97 ATPase inh | YIC FRET counter
COc1cc(/C=C/C(=O)O)cc(S(=O)(=O)Nc2ccc3c(c2)CCC3)c1OC | . | . | . | . | 2 | . | .
Cc1ccc2cc(C#N)c(N3CCCN(C(=S)NCCCN(C)C)CC3)nc2c1 | . | . | . | . | 19* | . | 25*
CCN1/C(=C2\SC(=S)N(Cc3ccccc3)C2=O)Sc2ccccc21 | -153 | 3 | -27 | 8 | 24* | 4 | >50
CCCN1CCN(S(=O)(=O)c2ccc3c(c2)NC(=O)C(C)C(=O)N3)CC1 (configuration not stated) | . | . | . | . | -6 | . | .
O=C(Nc1cccc(-c2nc3ccccc3s2)c1)c1cccs1 | 0 | 2 | 4 | 1 | 25* | 4 | >50
O=C1C=C(Nc2ccc(Cl)cc2Cl)CC(c2ccco2)C1 (configuration not stated) | 1 | 9 | 3 | -7 | 24* | 1 | >50
COC(=O)CCCC1=CC2=CC(=O)C(C)(OC(=O)c3cnc4ccccc4n3)C(=O)C2=CO1 (configuration not stated) | . | . | . | . | -17 | . | .
O=c1nc(-c2ccccc2Cl)c2cc(F)ccc2[nH]1 | . | . | . | . | 25* | . | >50
NC(=O)N/N=C/c1ccccc1OC(=O)c1cc2ccccc2oc1=O | . | . | . | . | 18* | . | >50
OCCCNc1nc(-c2ccc(Cl)cc2)nc2ccccc12 | . | . | . | . | 4 | . | .
COCCCNC(=O)/C(C#N)=C/c1c(N2CCN(c3cccc(Cl)c3)CC2)nc2c(C)cccn2c1=O | . | . | . | . | 6 | . | .
O=C/C=C/c1coc2ccc3ccccc3c2c1=O | 1 | -21 | -4 | -27 | 1 | 8 | .
Cc1ccc2[nH]c(=O)c(CN(CCc3ccccc3)Cc3nnnn3CC3CCCO3)cc2c1 (configuration not stated) | 4 | -1 | -16 | -14 | -4 | 1 | .
COc1ccccc1CNC(=O)COC(=O)Cc1ccc(F)cc1 | . | . | . | . | 0 | . | .
Cc1onc(-c2ccccc2)c1C(=O)Nc1cccc2nsnc12 | 10 | 7 | 25 | -3 | 22* | 1 | 37*
O=C(c1cc2c(=O)n3ccccc3nc2s1)N1CCN(c2cccc(Cl)c2)CC1 | . | . | . | . | 29* | . | >50
COC(/C=C/Nc1ccc(OC)cc1)=C(C#N)C#N | 0 | -1 | 0 | -5 | -4 | 1 | .
Oc1csc(Cc2nc(-c3ccc(-c4ccccc4)cc3)cs2)n1 | -14 | 0 | -50 | -32 | -6 | -2 | .
O=C(NNC(=S)NC(=O)c1ccccc1[N+](=O)[O-])c1ccccc1O | 4 | 23 | 1 | -9 | 19* | 2 | >50
N#Cc1c(N)[nH]c(=S)c(C#N)c1-c1ccccc1 | 39 | 3 | 62 | -20 | 31* | 6 | >50
COc1cc2c(cc1OC)CN(Cc1cccs1)CC2 | 6 | -4 | 7 | -16 | 18* | 5 | >50
O=[N+]([O-])c1ccc(Nc2c3ccccc3nc3ccccc23)cc1 | 48 | 22 | 23 | -1 | 25* | 10 | >50
C[C@@H]1CN([C@H](C)CO)C(=O)Cc2cc(NC(=O)Nc3ccc4c(c3)OCO4)ccc2O[C@@H]1CN(C)CC1CC1 | . | . | . | . | . | . | >50
Cc1ccc(CNC(=O)c2oc3ccc(S(=O)(=O)N4CCC5(CC4)OCCO5)cc3c2C)cc1 | -11 | 0 | 1 | -6 | -4 | 5 | .
CCNc1c(NS(=O)(=O)c2ccc([N+](=O)[O-])cc2)c(=O)oc2ccccc12 | . | . | . | . | 1 | . | .
